The source made the active and inactive calls. The rule behind the calls is not given here.
How the values were obtained:
[1] = molecular target: CYP2C9 (Homo sapiens, UniProt P11712); assay: Inhibition of CYP2C9 (unknown origin) assessed as remaining activity relative to control; format: ADME
[2] = molecular target: T1, Nuclear factor erythroid 2-related factor 2 (Mus musculus) (UniProt Q60795); assay: Activation of NRF2 in mouse BV2 cells assessed as increase in GCLM protein expression incubated for 12 hrs by Western blot analysis; format: cell-based
T1 sequence (whole entry): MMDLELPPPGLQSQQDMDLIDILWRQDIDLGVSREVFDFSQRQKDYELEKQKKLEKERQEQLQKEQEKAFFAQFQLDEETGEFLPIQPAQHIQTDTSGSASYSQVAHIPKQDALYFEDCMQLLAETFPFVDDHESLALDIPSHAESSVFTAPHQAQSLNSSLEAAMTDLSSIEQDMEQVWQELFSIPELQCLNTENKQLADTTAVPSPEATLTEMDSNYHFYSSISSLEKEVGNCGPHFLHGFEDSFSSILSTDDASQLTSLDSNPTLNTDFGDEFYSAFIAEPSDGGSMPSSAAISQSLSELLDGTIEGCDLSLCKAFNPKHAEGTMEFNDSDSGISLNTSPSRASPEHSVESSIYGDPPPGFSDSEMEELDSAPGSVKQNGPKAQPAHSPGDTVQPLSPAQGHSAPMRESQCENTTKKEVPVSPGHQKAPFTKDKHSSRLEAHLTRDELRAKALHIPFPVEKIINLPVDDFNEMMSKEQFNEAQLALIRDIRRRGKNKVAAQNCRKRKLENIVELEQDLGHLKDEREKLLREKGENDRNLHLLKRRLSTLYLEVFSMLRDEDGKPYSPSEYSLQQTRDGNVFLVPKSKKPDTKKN
Outline: (§1)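 BV-2 cells washed in ice-cold PBS and lysed on ice for 40 min in RIPA buffer with protease inhibitors. Nuclear fractions prepared separately. 10 μg protein run on SDS-PAGE and blotted to PVDF. Membranes blocked in 5% skim milk/TBST and probed overnight at 4 °C for Nrf2, HO-1, GCLM or SOD1. HRP secondary with ECL detection. Band densities normalised to Lamin B1 or β-actin.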

[3] = tested on: Mus musculus; assay: Effect on mean number of arm entries in C57BL/6 mouse model of scopolamine-induced amnesia at 30 mg/kg, po administered for 5 days and measured on day 5 after 30 mins of scopolamine stimulation by Y-maze test; format: ADME, organism-based; conditions: in vivo
Outline: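 Male C57BL/6N mice given 30 mg/kg/day compound in saline by gavage for 5 days. Scopolamine 2 mg/kg in saline given i.p. 30 min before testing on the last day. Mice handled daily for 7 days beforehand. Free exploration of a three-arm Y-maze for 10 min, with entries scored manually (all four paws). Alternation = consecutive entries into three different arms.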

[4] = Stability in rat plasma assessed as compound remaining after 30 mins; format: ADME, cell-free; conditions: read-out: Stability
[5] = molecular target: T2, CYP1A2 (Homo sapiens, UniProt P05177); assay: Inhibition of CYP1A2 (unknown origin) assessed as remaining activity relative to control; format: ADME
T2 sequence (P05177 whole entry): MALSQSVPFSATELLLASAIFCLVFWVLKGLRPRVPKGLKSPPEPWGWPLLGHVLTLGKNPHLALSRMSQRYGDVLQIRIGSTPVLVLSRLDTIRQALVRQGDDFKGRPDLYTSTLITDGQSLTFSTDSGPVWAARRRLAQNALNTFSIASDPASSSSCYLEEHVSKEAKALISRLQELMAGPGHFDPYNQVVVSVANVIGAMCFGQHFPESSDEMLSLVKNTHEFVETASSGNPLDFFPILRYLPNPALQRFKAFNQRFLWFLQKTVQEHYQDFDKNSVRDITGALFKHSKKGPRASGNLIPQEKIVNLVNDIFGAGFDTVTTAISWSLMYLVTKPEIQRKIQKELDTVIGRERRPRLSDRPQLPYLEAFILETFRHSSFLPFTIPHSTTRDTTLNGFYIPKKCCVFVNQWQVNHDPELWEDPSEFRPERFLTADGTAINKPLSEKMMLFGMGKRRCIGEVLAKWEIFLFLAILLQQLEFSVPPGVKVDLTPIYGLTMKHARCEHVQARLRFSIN

[6] = molecular target: T1, Nuclear factor erythroid 2-related factor 2 (Mus musculus); assay: Activation of NRF2 in mouse BV2 cells assessed as inhibition of LPS-stimulated NO production preincubated for 6 hrs followed by LPS stimulation for 24 hrs by Griess reagent-based assay; format: cell-based
Outline: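 BV-2 cells pretreated with a range of compound concentrations for 6 h, then stimulated with 1 µg/mL LPS for 24 h. Medium nitrite measured by Griess reaction (sulfanilamide/phosphoric acid, then NED, 5 min each at room temperature in the dark). Absorbance at 540 nm read against a nitrite standard curve.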

[7] = tested on: BV-2; assay: Inhibition of H2O2-stimulated ROS accumulation in mouse BV2 cells preincubated for 24 hrs followed by H2O2 stimulation for 20 mins by DCFH-DA dye based fluorescence microscopy; format: functional, cell-based
Outline: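 BV-2 cells treated with a range of compound concentrations for 24 h at 37 °C. Loaded with 40 μM DCFH-DA for 40 min, then 300 μM H2O2 added for 20 min in the dark. Cells washed with PBS and DCF fluorescence imaged by digital microscopy.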

[8] = molecular target: T1, Nuclear factor erythroid 2-related factor 2 (Mus musculus); assay: Activation of NRF2 in mouse BV2 cells assessed as increase in HO1 protein expression incubated for 12 hrs by Western blot analysis; format: cell-based; outline: as §1
[9] = Lipophilicity, log P of the compound; format: physicochemical; conditions: octanol/water
[10] = molecular target: T1, Nuclear factor erythroid 2-related factor 2 (Mus musculus); assay: Activation of NRF2 in mouse BV2 cells assessed as increase in GCLM mRNA level at 0.1 to 10 uM incubated for 8 hrs by qRT-PCR analysis; format: cell-based
Outline: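 BV-2 microglia grown in RPMI 1640 with 10% FBS, 2.05 mM L-glutamine and penicillin-streptomycin at 37 °C, 5% CO2. Cells exposed to a range of compound concentrations for 8 h. Ho-1 or Gclm mRNA measured by qRT-PCR and expressed relative to untreated control. Means ± SEM, one-way ANOVA with Dunnett's test.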

[11] = tested on: BV-2; assay: Cytotoxicity against mouse BV2 cells assessed as reduction in cell viability upto 10 uM incubated for 24 hrs by WST assay; format: cell-based; conditions: bv-2, 24 h
Outline: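 BV-2 cells incubated with compound concentrations up to 10 µM for 24 h at 37 °C. Ez-Cytox WST reagent added for 1 h and formazan absorbance read at 450 nm.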

[12] = tested on: Mus musculus; assay: Cognition enhancing effect in C57BL/6 mouse model of scopolamine-induced amnesia assessed as increase in latency to enter dark room at 30 mg/kg, po administered for 5 days and measured on day 5 after 30 mins of scopolamine stimulation by passive avoidance test relative to control; format: functional
Outline: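 Male C57BL/6N mice given 30 mg/kg/day compound in saline orally for 5 days. Scopolamine 1 mg/kg i.p. given on day 4, 30 min before the acquisition trial. Step-through latency recorded in the passive avoidance test.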

[13] = tested on: BV-2; assay: Inhibition of H2O2-stimulated ROS production in mouse BV2 cells preincubated for 24 hrs followed by H2O2 stimulation for 20 mins by DCFH-DA dye based assay; format: functional, cell-based
Outline: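 BV-2 cells treated with a range of compound concentrations for 24 h at 37 °C. Loaded with 20 μM DCFH-DA for 40 min, then 200 μM H2O2 added for 20 min at 37 °C in the dark. DCF fluorescence read at ex 480 nm / em 530 nm. Compared with H2O2-treated control.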

CYP2C9, sequence (P11712 whole entry): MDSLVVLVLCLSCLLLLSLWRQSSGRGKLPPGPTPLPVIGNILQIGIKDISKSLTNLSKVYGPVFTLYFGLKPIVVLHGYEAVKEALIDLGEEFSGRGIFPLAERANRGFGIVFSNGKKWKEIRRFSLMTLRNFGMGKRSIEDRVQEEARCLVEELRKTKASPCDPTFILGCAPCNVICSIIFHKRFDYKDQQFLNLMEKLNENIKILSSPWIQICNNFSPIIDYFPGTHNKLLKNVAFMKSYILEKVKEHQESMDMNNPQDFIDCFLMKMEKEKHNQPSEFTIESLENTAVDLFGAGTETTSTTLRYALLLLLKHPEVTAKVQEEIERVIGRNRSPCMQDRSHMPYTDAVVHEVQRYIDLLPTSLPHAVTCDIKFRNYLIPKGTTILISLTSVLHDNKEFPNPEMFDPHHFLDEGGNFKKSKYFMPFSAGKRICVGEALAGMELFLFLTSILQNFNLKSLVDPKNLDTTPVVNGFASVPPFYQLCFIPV

## CN1CCN(C(=O)COc2ccc(C(=O)/C=C/c3ccccc3C(F)(F)F)cc2)CC1.Cl
[1]
  activity: 95.1%
[2]
  Activity: Dose-dependent effect
[3]
  activity: Non-Toxic
[4]
  remaining at 0.5 h: 99.3%
[5]
  activity: 98.5%
[6]
  Activity: Dose-dependent effect
[7]
  inhibition: Dose-dependent effect
[8]
  Activity: Dose-dependent effect
[9]
  logP: 3.22
[10]
  Activity: Active
[11]
  activity: Non-Toxic
[12]
  activity: >70%
[13]
  inhibition: Dose-dependent effect

Source: ChEMBL document CHEMBL4312006, “A novel chalcone derivative as Nrf2 activator attenuates learning and memory impairment in a scopolamine-induced mouse model” (Eur J Med Chem, 2020)
